This is an account of results in ChEMBL document CHEMBL1240517, “Bisbibenzyl derivatives sensitize vincristine-resistant KB/VCR cells to chemotherapeutic agents by retarding P-gp activity” (Bioorg Med Chem, 2010).

The subject of assay [1] is KB/VCR. Put plainly: Reversal of P-glycoprotein-mediated vincristine-resistance in human KB/VCR cells expressing Pgp assessed as ratio of adriamycin IC50 to adriamycin IC50 in presence of compound at 16 uM after 48 hrs by MTT assay. The format is cell-based. The gist of the method: (§1)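 Cells were exposed for 48 h to VCR or ADR alone, or to VCR or ADR combined with a fixed concentration of modulator. Verapamil (16 µM) served as the reference agent. […] RF = IC50 of drug alone / IC50 with modulator. Means ± SD of three experiments.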

In assay [2] the test system is KB. Nature of the assay: Potentiation of vincristine-induced cytotoxicity against human KB cells at 16 uM after 48 hrs by MTT assay. The format is functional. The gist of the method:
as §1

Another assay concerns KB/VCR (human). The settings on record: 4 to 16 uM.
Assay [3] concerns KB. Nature of the assay: Potentiation of adriamycin-induced cytotoxicity against human KB cells at 16 uM after 48 hrs by MTT assay. The format is functional. The gist of the method: as §1
The subject of assay [4] is KB/VCR. Nature of the assay: Reversal of P-glycoprotein-mediated vincristine-resistance in human KB/VCR cells expressing Pgp assessed as ratio of vincristine IC50 to vincristine IC50 in presence of compound at 16 uM after 48 hrs by MTT assay. The format is cell-based. The gist of the method: as §1
The subject of assay [5] is KB. Nature of the assay: Cytotoxicity against human KB cells after 48 hrs by MTT assay. The format is functional, cell-based.
Assay [6] can be described thus: Cytotoxicity against human KB/VCR cells expressing Pgp after 48 hrs by MTT assay. The format is functional, cell-based. The essentials: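 KB/VCR cells were kept in 200 ng/mL VCR and moved to drug-free medium for at least one week before use. Cells were exposed to graded compound concentrations for 48 h, with DMSO-treated cells as controls. Viability was read by MTT. IC50 values are means of three experiments.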

Assay [7] deals with KB/VCR. Put plainly: Reversal of P-glycoprotein-mediated vincristine-resistance in human KB/VCR cells expressing Pgp assessed as ratio of vincristine IC50 to vincristine IC50 in presence of compound at 4 uM after 48 hrs by MTT assay. Format: cell-based. The gist of the method: (§2)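 Cells were exposed for 48 h to VCR or ADR alone, or to VCR or ADR combined with a fixed concentration of modulator. RF = IC50 of drug alone / IC50 with modulator. Means ± SD of three experiments.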

Assay [8] has as its system KB/VCR. Nature of the assay: Reversal of P-glycoprotein-mediated vincristine-resistance in human KB/VCR cells expressing Pgp assessed as ratio of vincristine IC50 to vincristine IC50 in presence of compound at 8 uM after 48 hrs by MTT assay. The format is cell-based. The essentials:
as §2

The test system of assay [9] is KB/VCR. Put plainly: Inhibition of P-gp-mediated rhodamine-123 efflux in human KB/VCR cells at 6 uM after 2 hrs by flow cytometry. Format: cell-based. The gist of the method: (§3)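 For efflux, cells were loaded with 5 µM Rh123 together with modulator or verapamil for 60 min at 37 °C. Cells were washed three times in Rh123-free medium and collected at 15, 30, 45, 60, 90 and 120 min after wash-out. They were resuspended in ice-cold PBS, and remaining Rh123 fluorescence was measured by flow cytometry.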

The subject of assay [10] is KB/VCR. Nature of the assay: Reversal of P-glycoprotein-mediated vincristine-resistance in human KB/VCR cells expressing Pgp assessed as ratio of adriamycin IC50 to adriamycin IC50 in presence of compound at 4 uM after 48 hrs by MTT assay. The format is cell-based. The essentials:
as §1

The subject of assay [11] is KB/VCR. Put plainly: Induction of apoptosis in human KB/VCR cells expressing Pgp assessed as down-regulation of Bcl-2 expression at 16 uM after 48 hrs by Western blotting. The format is functional, cell-based. The gist of the method: (§4)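 KB/VCR cells were treated for 48 h with modulator (16 µM), VCR (0.2 µM), or both. Cells were lysed in RIPA buffer containing protease and phosphatase inhibitors. Protein was separated by SDS–PAGE and transferred to PVDF. Membranes were blocked in 5% milk/TBST and probed overnight with anti-Bcl-2 or anti-Bax, then an HRP secondary. GAPDH served as loading control, with ECL detection.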

In assay [12] the test system is KB/VCR. Nature of the assay: Induction of apoptosis in human KB/VCR cells expressing Pgp assessed as up-regulation of Bax expression at 16 uM after 48 hrs by Western blotting. Format: functional, cell-based. The essentials: as §4
The subject of assay [13] is KB/VCR. Nature of the assay: Reversal of P-glycoprotein-mediated vincristine-resistance in human KB/VCR cells expressing Pgp assessed as ratio of adriamycin IC50 to adriamycin IC50 in presence of compound at 8 uM after 48 hrs by MTT assay. Format: cell-based. The essentials: as §1
The test system of assay [14] is KB. Put plainly: Potentiation of adriamycin-induced cytotoxicity against human KB cells at 8 uM after 48 hrs by MTT assay. The format is functional. The gist of the method: as §1
Assay [15] concerns KB. Put plainly: Potentiation of vincristine-induced cytotoxicity against human KB cells at 4 uM after 48 hrs by MTT assay. Format: functional. The gist of the method:
as §1

For assay [16], the system named is KB. Put plainly: Potentiation of adriamycin-induced cytotoxicity against human KB cells at 4 uM after 48 hrs by MTT assay. Format: functional. The gist of the method:
as §1

The test system of assay [17] is KB/VCR. Put plainly: Reversal of P-gp-mediated multidrug-resistance in human KB/VCR cells assessed as increase in intracellular rhodamine-123 accumulation after 1 hr by flow cytometry relative to control. Format: cell-based. The essentials: (§5)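 Cells were pretreated with modulator at 4, 8 or 16 µM, or DMSO, for 1 h. Rh123 (5 µM) was then added for a further 1 h at 37 °C in the dark. Cells were washed and resuspended in ice-cold PBS. Rh123 fluorescence was read by flow cytometry using 488 nm excitation and a 530 nm band-pass filter. Means ± SD of three independent experiments, compared with DMSO-treated cells.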

Assay [18] relates to KB. Put plainly: Potentiation of vincristine-induced cytotoxicity against human KB cells at 8 uM after 48 hrs by MTT assay. Format: functional. The essentials:
as §1

The subject of assay [19] is KB/VCR. Put plainly: Induction of apoptosis in human KB/VCR cells expressing Pgp assessed as morphological changes using DAPI staining at 16 uM after 48 hrs by fluorescence microscopic analysis. Format: functional, cell-based. The gist of the method:
(§6)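 KB/VCR cells were treated for 48 h with modulator (16 µM), VCR (0.2 µM), or both. Cells were fixed in 4% paraformaldehyde for 10 min, permeabilized with 0.1% Triton X-100, and stained with DAPI (1:2000) for 10 min. Condensed or fragmented nuclei were scored by fluorescence microscopy.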

Assay [20] concerns KB/VCR. Put plainly: Inhibition of P-gp-mediated rhodamine-123 efflux in human KB/VCR cells at 6 uM after 1 hr by flow cytometry. The format is cell-based. The essentials:
as §3

The subject of assay [21] is KB. Put plainly: Induction of rhodamine-123 accumulation in human KB cells at […] after 1 hr by flow cytometry. The format is functional, cell-based. The gist of the method: as §5
For assay [22], the system named is KB/VCR. Nature of the assay: Reversal of P-glycoprotein-mediated vincristine-resistance in human KB/VCR cells expressing Pgp assessed as ratio of vincristine IC50 to vincristine IC50 in presence of compound at 4 uM after 48 hrs by MTT assay.
Assay [23] has as its system KB. Put plainly: Induction of adriamycin accumulation in human KB cells at […] after 1 hr by flow cytometry. The format is functional, cell-based. The essentials:
(§7)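 Cells were incubated with ADR at 3 µg/mL, alone or with modulator at 4, 8 or 16 µM, for 1 h at 37 °C. The reaction was stopped in an ice-water bath, and cells were washed twice with ice-cold PBS. Intracellular ADR fluorescence was measured by flow cytometry as mean intensity and expressed relative to DMSO-treated control cells.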

Assay [24] relates to KB/VCR. Nature of the assay: Reversal of P-gp-mediated multidrug-resistance in human KB/VCR cells assessed as increase in intracellular adriamycin accumulation at 4 uM after 1 hr by flow cytometry relative to control. The format is cell-based. The essentials: as §7
The test system of assay [25] is KB/VCR. Nature of the assay: Reversal of P-gp-mediated multidrug-resistance in human KB/VCR cells assessed as increase in intracellular adriamycin accumulation at 16 uM after 1 hr by flow cytometry relative to control. The format is cell-based. The essentials: as §7
Assay [26] concerns KB/VCR. Put plainly: Reversal of P-gp-mediated multidrug-resistance in human KB/VCR cells assessed as increase in intracellular adriamycin accumulation at 8 uM after 1 hr by flow cytometry relative to control. Format: cell-based. The essentials: as §7
In assay [27] the test system is KB/VCR. Put plainly: Induction of apoptosis in human KB/VCR cells expressing Pgp assessed as up-regulation of Bax expression at 0.2 uM after 48 hrs by Western blotting. The format is functional, cell-based. The gist of the method:
as §4

Assay [28] concerns KB/VCR. Nature of the assay: Induction of apoptosis in human KB/VCR cells expressing Pgp assessed as morphological changes using DAPI staining at 0.2 uM after 48 hrs by fluorescence microscopic analysis. Format: functional, cell-based. The gist of the method:
as §6

Assay [29] relates to KB/VCR. Nature of the assay: Induction of apoptosis in human KB/VCR cells expressing Pgp assessed as down-regulation of Bcl-2 expression at 0.2 uM after 48 hrs by Western blotting. Format: functional, cell-based. The gist of the method:
as §4

Several values for one entry are separate records, joined by “and”; a condition that tells them apart may be missing. Equal entries are not always repeated. Activity calls are given as the source filed them. No cut-off for these calls is given here.

Consider `COc1ccc(CCN(C)CCCC(C#N)(c2ccc(OC)c(OC)c2)C(C)C)cc1OC` (stereo unspecified), for which the fold change (FC) was determined as 5.32 in the assay with KB/VCR [1], 1.29 in the assay with KB [2], 1.06 with KB [3] and 8.85 in the assay with KB/VCR [4]. Also, in the assay with KB/VCR (human), the inhibition result was “inactive”.
As to `Oc1ccc2cc1Oc1ccc(cc1)/C=C/c1cccc(O)c1Oc1cccc(c1)CC2` [DEHYDROMARCHANTIN C], the IC50 was 84 µM with KB [5] and 86.9 µM in assay [6] (Homo sapiens, KB/VCR, 48 h). In addition, the fold change (FC) was found to be 5.95 in the assay with KB/VCR [4], 2.16 in the assay on KB/VCR [7] and 3.51 in the assay on KB/VCR [8].
With `COc1ccc2cc1Oc1ccc(cc1)CCc1cccc(OC)c1Oc1cccc(c1)CC2` [DIMETHYL ETHER MARCHANTIAN C], the inhibition entry with KB/VCR [9] was “inactive”. For the same molecule, the fold change (FC) stood at 3.96 with KB/VCR [10]; 6.06 with KB/VCR [1]; 4.2 in the assay on KB/VCR [13]; 1.15 in the assay with KB [14]; 1.17 in the assay on KB [15]; 1.02 in the assay on KB [16]. The “fold change (FC)” value was 1.54 in the assay on KB [2]; 0.91 in the assay on KB [3]; 7.53 with KB/VCR [4]; 1.33 with KB [18]; 4.78 in the assay with KB/VCR [7]; 2.57 and 6.76 in the assay with KB/VCR [8]. Further, the outcome with KB/VCR [11], with KB/VCR [12], in the assay on KB/VCR [19] and with KB [21] was inactive. The concentration for half-maximal inhibition (IC50) with KB [5] is 94.9 µM; in assay [6] (Homo sapiens, KB/VCR, 48 h) it was 95.4 µM. In the assay on KB/VCR [17], the Activity result was “Dose-dependent effect”. In addition, the inhibition result with KB/VCR [20] is “Active”.
`COc1ccc2cc1Oc1ccc(cc1)/C=C/c1cccc(OC)c1Oc1cccc(c1)CC2` [DIMETHYLETHER DEHYDROMARCHANTIN C] gave an IC50 in the assay with KB [5] of 93.5 µM. Moreover, the fold change (FC) was determined as 3.1 in the assay on KB/VCR [4] and 2.47 with KB/VCR [22].
For the molecule `COc1cccc2c1C(=O)c1c(O)c3c(c(O)c1C2=O)C[C@@](O)(C(=O)CO)C[C@@H]3O[C@H]1C[C@H](N)[C@H](O)[C@H](C)O1.Cl` [DOXORUBICIN HYDROCHLORIDE], the result with KB [23] was inactive. For the same molecule, the fold change (FC) in the assay with KB/VCR [24] is 2.1; with KB/VCR [25] it was 5.7; with KB/VCR [26], 2.8. The IC50 in the assay on KB [5] was determined as 1.66 µg/mL; in assay [6] (Homo sapiens, KB/VCR, 48 h), 49.7 µg/mL.
In the case of `CC[C@]1(O)C[C@H]2CN(CCc3c([nH]c4ccccc34)[C@@](C(=O)OC)(c3cc4c(cc3OC)N(C=O)[C@H]3[C@@](O)(C(=O)OC)[C@H](OC(C)=O)[C@]5(CC)C=CCN6CC[C@]43[C@@H]65)C2)C1` [VINCRISTINE], the result with KB/VCR [27], in the assay on KB/VCR [28] and in the assay on KB/VCR [29] was inactive. Also, the IC50 stood at 0.00607 µM in the assay on KB [5]; 1.48 µM in assay [6] (Homo sapiens, KB/VCR, 48 h); 1.49 µM in [6] (kb/vcr).
